Measurements from ChEMBL document CHEMBL5154895, “Mechanistic Studies and In Vivo Efficacy of an Oxadiazole-Containing Antibiotic” (J Med Chem, 2022).
In brackets after ≈: the same amount, converted by molar mass. Activity calls are given as the source filed them. The rule behind the calls is not given here.

Legend:
[1] = Toxicity in Balb/c mouse infected with methicillin-resistant Staphylococcus aureus USA300 assessed as hemorrhage administered topically twice daily 2 days post infection and measured after 5 days post compound treatment by H and E staining based histopathological analysis; conditions: in vivo, topical_or_ocular, 120 h, time 5 day
In short: (§1)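 MRSA USA300-infected punch wounds in mice, n=5. Topical 2% agent or petroleum jelly vehicle twice daily from day 2 for 5 days. The left wound was formalin-fixed, cut into 4-μm sections and H&E-stained. Whole slides were scanned and assessed by a board-certified veterinary pathologist for necrosis, inflammation, haemorrhage and related features.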

Staphylococcus aureus [2] = test: Downregulation of site-specific integrase protein expression in Staphylococcus aureus measured after 2 hrs by LC-MS/MS analysis; format: functional
In short: (§2)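 S. aureus ATCC 25923 at OD600 0.6 exposed to compound or DMSO control for 2 h at 37°C, normalized to OD600 1.1 and PBS-washed. Cells were pressure-cycling lysed in 100 mM ammonium bicarbonate, and 50 μg protein was acetone-precipitated, reduced and alkylated, then Trypsin/Lys-C digested and C18-desalted. About 1 μg peptides went to LC-MS/MS. Label-free quantitation kept proteins present in all 3 samples, filtered at p <0.05.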

Staphylococcus aureus [3] = test: Antibacterial activity against methicillin-resistant Staphylococcus aureus NRS384 assessed as inhibition of bacterial growth incubated for 18 to 20 hrs by broth microdilution method; format: functional; conditions: time 18-20 hrs
In short: (§3)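 Broth microdilution per CLSI. Inoculum was set to 0.5 McFarland and diluted in CAMHB to about 5×10^5 CFU/mL. Serial dilutions of agent were incubated aerobically at 37 °C for 18–20 h. MIC was read visually as the lowest concentration with complete growth inhibition.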

Staphylococcus aureus [4] = test: Downregulation of EssB protein expression in Staphylococcus aureus assessed as log2 of fold change in protein level measured after 2 hrs by LC-MS/MS analysis relative to control; format: functional
In short: (§4)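 S. aureus ATCC 25923 at OD600 0.6 was treated with compound or DMSO for 2 h at 37 °C, normalised to OD600 1.1, and washed in PBS. Cells were pressure-lysed in 100 mM ammonium bicarbonate, then acetone-precipitated, reduced with DTT, alkylated with iodoacetamide, and digested with trypsin/Lys-C. Peptides were desalted and run on LC-MS/MS. Label-free quantitation used proteins present in all 3 samples, filtered at p<0.05 against DMSO.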

Staphylococcus aureus [5] = test: Downregulation of glutamyl endopeptidase protein expression in Staphylococcus aureus measured after 2 hrs by LC-MS/MS analysis; format: functional; in short: as §4
Staphylococcus aureus [6] = test: Downregulation of MtaB protein expression in Staphylococcus aureus assessed as log2 of fold change in protein level measured after 2 hrs by LC-MS/MS analysis relative to control; format: functional; in short: as §4
Staphylococcus aureus [7] = test: Upregulation of MecA protein expression in Staphylococcus aureus assessed as log2 of fold change in protein level measured after 2 hrs by LC-MS/MS analysis relative to control; format: functional; in short: as §2
Staphylococcus aureus [8] = test: Upregulation of TraG protein expression in Staphylococcus aureus assessed as log2 of fold change in protein level measured after 2 hrs by LC-MS/MS analysis relative to control; format: functional; in short: as §2
Staphylococcus aureus [9] = test: Downregulation of SarR protein expression in Staphylococcus aureus assessed as log2 of fold change in protein level measured after 2 hrs by LC-MS/MS analysis relative to control; format: functional; in short: as §4
[10] = test system: Staphylococcus epidermidis; test: Antibacterial activity against Staphylococcus epidermidis NRS 101 assessed as inhibition of bacterial growth incubated for 18 to 20 hrs by broth microdilution method; format: functional; conditions: time 18-20 hrs
In short: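 Broth microdilution per CLSI. Inoculum at 0.5 McFarland, diluted in cation-adjusted Mueller Hinton broth to about 5 × 10^5 CFU/mL. Serial compound dilutions incubated aerobically at 37° C for 18–20 hours. MIC taken as the lowest concentration completely inhibiting visible growth.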

Staphylococcus aureus [11] = test: Downregulation of DapE protein expression in Staphylococcus aureus assessed as log2 of fold change in protein level measured after 2 hrs by LC-MS/MS analysis relative to control; format: functional; in short: as §4
Staphylococcus aureus [12] = test: Downregulation of AdhE protein expression in Staphylococcus aureus assessed as log2 of fold change in protein level measured after 2 hrs by LC-MS/MS analysis relative to control; format: functional; in short: as §4
Staphylococcus aureus [13] = test: Antibacterial activity against methicillin-sensitive Staphylococcus aureus NRS 107 assessed as inhibition of bacterial growth incubated for 18 to 20 hrs by broth microdilution method; format: functional; conditions: time 18-20 hrs; in short: as §3
Staphylococcus aureus [14] = test: Downregulation of LipA protein expression in Staphylococcus aureus assessed as log2 of fold change in protein level measured after 2 hrs by LC-MS/MS analysis relative to control; format: functional; in short: as §4
Staphylococcus aureus [15] = test: Downregulation of CDP-diacylglycerol-glycerol-3-phosphate-3-phosphatidyltransferase protein expression in Staphylococcus aureus measured after 2 hrs by LC-MS/MS analysis; format: functional; in short: as §4
Staphylococcus aureus [16] = test: Downregulation of EsxA protein expression in Staphylococcus aureus assessed as log2 of fold change in protein level measured after 2 hrs by LC-MS/MS analysis relative to control; format: functional; in short: as §4
Staphylococcus aureus [17] = test: Downregulation of uroporphyrinogen-III C-methyltransferase protein expression in Staphylococcus aureus measured after 2 hrs by LC-MS/MS analysis; format: functional; in short: as §2
Staphylococcus aureus [18] = test: Downregulation of sodium ABC transporter permease protein expression in Staphylococcus aureus measured after 2 hrs by LC-MS/MS analysis; format: functional; in short: as §2
Staphylococcus aureus [19] = test: Upregulation of siderophore biosynthesis protein SbnA expression in Staphylococcus aureus measured after 2 hrs by LC-MS/MS analysis; format: functional; in short: as §2
Staphylococcus aureus [20] = test: Upregulation of dihydroxyacetone kinase subunit L expression in Staphylococcus aureus measured after 2 hrs by LC-MS/MS analysis; format: functional; in short: as §2
Enterococcus faecalis = test: Antibacterial activity against vancomycin-resistant Enterococcus faecalis ATCC 51299 assessed as inhibition of bacterial growth incubated for 18 to 20 hrs by broth microdilution method; format: functional; conditions: time 18-20 hrs
In short: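 Broth microdilution per CLSI. Enterococci were diluted to about 5×10^5 CFU/mL in TSB and incubated aerobically with serial dilutions of agent at 37 °C for 18–20 h. MIC was read visually as the lowest concentration with no visible growth.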

Staphylococcus aureus [21] = test: Downregulation of 50S rRNA methyltransferase protein expression in Staphylococcus aureus measured after 2 hrs by LC-MS/MS analysis; format: functional; in short: as §4
Streptococcus pneumoniae = test: Antibacterial activity against […] ATCC 700677 assessed as inhibition of bacterial growth incubated for 18 to 20 hrs by broth microdilution method; format: functional; conditions: time 18-20 hrs
In short: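 Broth microdilution per CLSI. S. pneumoniae was diluted to about 5×10^5 CFU/mL in TSB and incubated with serial dilutions of agent at 37 °C for 18–20 h under 5% CO2. MIC was read visually as the lowest concentration completely inhibiting growth.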

Staphylococcus aureus [22] = test: Downregulation of signal peptidase II protein expression in Staphylococcus aureus measured after 2 hrs by LC-MS/MS analysis; format: functional; in short: as §2
Staphylococcus aureus [23] = test: Upregulation of Cro/CI family transcriptional regulator expression in Staphylococcus aureus measured after 2 hrs by LC-MS/MS analysis; format: functional; in short: as §2
[24] = Toxicity in Balb/c mouse infected with methicillin-resistant Staphylococcus aureus USA300 assessed as necrosis administered topically twice daily 2 days post infection and measured after 5 days post compound treatment by H and E staining based histopathological analysis; conditions: in vivo, topical_or_ocular, 120 h, time 5 day; in short: as §1
Staphylococcus aureus [25] = test: Upregulation of siderophore biosynthesis protein SbnE expression in Staphylococcus aureus measured after 2 hrs by LC-MS/MS analysis; format: functional; in short: as §2

## CC1CC(C)CN(S(=O)(=O)c2ccc(C(=O)Nc3nnc(-c4ccc(C(F)(F)F)cc4)o3)cc2)C1 (configuration not stated)
[1]
  Activity: Toxic
Staphylococcus aureus [2]
  Activity: Active
Staphylococcus aureus [3]
  MIC: 0.25 µg/mL (≈ 0.492 µM)
Staphylococcus aureus [4]
  log2FC: -3.3
Staphylococcus aureus [5]
  Activity: Active
Staphylococcus aureus [6]
  log2FC: -2
Staphylococcus aureus [7]
  log2FC: 2
Staphylococcus aureus [8]
  log2FC: 2
Staphylococcus aureus [9]
  log2FC: -2
[10]
  MIC: 0.25 µg/mL (≈ 0.492 µM)
Staphylococcus aureus [11]
  log2FC: -3.3
Staphylococcus aureus [12]
  log2FC: -2.5
Staphylococcus aureus [13]
  MIC: 0.25 µg/mL (≈ 0.492 µM)
Staphylococcus aureus [14]
  log2FC: -2
Staphylococcus aureus [15]
  Activity: Active
Staphylococcus aureus [16]
  log2FC: -2
Staphylococcus aureus [17]
  Activity: Active
Staphylococcus aureus [18]
  Activity: Active
Staphylococcus aureus [19]
  Activity: Active
Staphylococcus aureus [20]
  Activity: Active
Enterococcus faecalis
  MIC: 0.25 µg/mL (≈ 0.492 µM)
Staphylococcus aureus [21]
  Activity: Active
Streptococcus pneumoniae
  MIC: 0.06 µg/mL (≈ 0.118 µM)
Staphylococcus aureus [22]
  Activity: Active
Staphylococcus aureus [23]
  Activity: Active
[24]
  Activity: Toxic
Staphylococcus aureus [25]
  Activity: Active
